14 compounds from ChEMBL document CHEMBL3352283, “Benzodioxane-benzamides as new bacterial cell division inhibitors” (Eur J Med Chem, 2015) can be followed below.

In brackets after ≈: the same amount, converted by molar mass. Activity calls are given as the source filed them. The calls are words filed in the database; no cut-off is given here. Bounds are passed on as bounds.

Data set [1] has as its system Staphylococcus aureus. Description: Antibiotic activity against Staphylococcus aureus assessed as growth inhibition after 2 days by optical microscopy. Particulars: 48 h. The format is functional.
The next data set has as its system Escherichia coli. The data set can be described thus: Antibiotic activity against Escherichia coli DH5alpha assessed as growth inhibition after 2 days by optical microscopy. The following applies: DH5[alpha], 48 h. Format: functional.
The subject of data set [2] is Staphylococcus aureus. Description: Antibiotic activity against Staphylococcus aureus assessed as growth inhibition after compound washout by optical microscopy. Format: functional.
A short description of data set [3]: (§1) Cytotoxicity against human MRC5 cells assessed as reduction in cell viability after 24 hrs by MTT assay. The format is cell-based. The following applies: MRC5 cells, read-out: TD50. The essentials: (§2)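 Vero or MRC-5 cells kept in DMEM with 10% heat-inactivated calf serum, 37 °C, 5% CO₂; compound-treated cells given MTT for 3 h at 37 °C, then DMSO 10 min, absorbance at 570 nm; cytotoxicity % = 100 − (sample OD/untreated OD) × 100; TD50/TD90 = dose cutting viability 50% or 90%.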

The subject of a further data set is MRC5. The data set is described as §1. Format: cell-based. Particulars: mrc5, 24 h. The method, boiled down:
as §2

Data set [4] can be described thus: Therapeutic index, ratio of TD90 for human MRC5 cells to MBC for Staphylococcus aureus. Format: cell-based. The following applies: read-out: TI. The essentials:
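Therapeutic index calculated as MRC-5 TD90 (MTT assay) divided by MBC measured after washout regrowth test.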

Data set [5] can be described thus: (§3) Cytotoxicity against african green monkey Vero cells assessed as reduction in cell viability after 24 hrs by MTT assay. The format is cell-based. The following applies: chlorocebus sabaeus, Vero cells; read-out: TD50. The essentials:
as §2
On the technique in general: Tetrazolium assays rely on reduction of a dye to a coloured formazan, in cell work by metabolically active cells.

The test system of another data set is Vero. The description is as §3. Format: cell-based. Particulars: chlorocebus sabaeus, vero, 24 h. The essentials:
as §2

The test system of data set [6] is Staphylococcus aureus. Description: Antibiotic activity against Staphylococcus aureus assessed as ballooning of cocci at 1 to 4 times MIC concentration by phase-contrast microscopy. The format is functional, organism-based.

In general, MIC refers to the lowest concentration found to suppress growth. `NC(=O)c1c(F)ccc(OCCCCOCC(O)CO)c1F` (stereo not given): the MIC in the data set on Staphylococcus aureus [1] and in the data set on Escherichia coli was above 100 µg/mL throughout.

Usually MBC stands for the lowest tested concentration that kills the bacteria rather than only halting them. For `NC(=O)c1c(F)ccc(OCC2COc3ccccc3O2)c1F` (racemic), the minimal inhibitory concentration (MIC) with Staphylococcus aureus [1] is 5 µg/mL (≈ 15.6 µM); in the data set on Escherichia coli, above 100 µg/mL. Also, the MBC with Staphylococcus aureus [2] came out at 80 µg/mL (≈ 249 µM).

`NCCNC(=O)c1c(F)ccc(OCC2COc3ccccc3O2)c1F` (stereo not given): the MIC is 20 µg/mL (≈ 54.9 µM) in the data set on Staphylococcus aureus [1] and above 100 µg/mL in the data set on Escherichia coli. Besides, the MBC in the data set with Staphylococcus aureus [2] was found to be 40 µg/mL (≈ 110 µM).

As for `NC(=O)c1c(F)ccc(OC[C@@H]2COc3ccc(Cl)cc3O2)c1F`, the MIC was 0.25 µg/mL (≈ 0.703 µM) in the data set on Staphylococcus aureus [1] and above 100 µg/mL in the data set with Escherichia coli. Besides, the figures for the CC50 at 24 h in [3] and in data set [5] were 600 µg/mL (≈ 1690 µM) and above 200 µg/mL, respectively. Moreover, the TD90 with MRC5 is above 800 µg/mL; in the data set with Vero, above 200 µg/mL. In addition, in the data set on Staphylococcus aureus [2], the MBC was found to be 0.5 µg/mL (≈ 1.41 µM). The selectivity ratio in data set [4] is above 1600.

For `CCCCCCCCCOc1ccc(F)c(C(=O)NCCNC(=O)c2c(F)ccc(OCCCCCCCCC)c2F)c1F`, the minimal inhibitory concentration (MIC) in the data set on Staphylococcus aureus [1] and in the data set on Escherichia coli was above 100 µg/mL throughout.

Turning to `CCCCCCCCCOc1ccc(F)c(C(=O)NCCO)c1F`, the minimal inhibitory concentration (MIC) with Staphylococcus aureus [1] and with Escherichia coli was above 100 µg/mL in each case.

`NC(=O)c1c(F)ccc(OCC2COc3ccc(Cl)cc3O2)c1F` (racemic): the MIC in the data set with Staphylococcus aureus [1] was 0.5 µg/mL (≈ 1.41 µM); with Escherichia coli it was above 100 µg/mL. For the same compound, the CC50 at 24 h stood at 500 µg/mL (≈ 1410 µM) in data set [3] and 450 µg/mL (≈ 1270 µM) in [5]. In addition, the TD90 with MRC5 and in the data set on Vero was above 800 µg/mL each time. The minimal bactericidal concentration (MBC) in the data set on Staphylococcus aureus [2] was 0.5 µg/mL (≈ 1.41 µM). The result in the data set with Staphylococcus aureus [6] was Active. Further, the selectivity ratio in [4] is above 1600.

`CCCCCCCCCOc1ccc(F)c(C#N)c1F`: the minimal inhibitory concentration (MIC) with Staphylococcus aureus [1] and in the data set with Escherichia coli was above 100 µg/mL in each case.

For the compound `NCC(O)COCCCCOc1ccc(F)c(C(N)=O)c1F` (racemic), the MIC in the data set with Staphylococcus aureus [1] and in the data set with Escherichia coli was above 100 µg/mL throughout.

In the case of `NC(=O)c1c(F)ccc(OC[C@H]2COc3ccc(Cl)cc3O2)c1F`, the MIC in the data set with Staphylococcus aureus [1] is 1 µg/mL (≈ 2.81 µM); with Escherichia coli it was above 100 µg/mL. The CC50 at 24 h in data set [3] is 400 µg/mL (≈ 1120 µM); in data set [5], above 200 µg/mL. Moreover, the TD90 in the data set with MRC5 is above 800 µg/mL; in the data set with Vero it was above 200 µg/mL. In the data set with Staphylococcus aureus [2], the minimum bactericidal concentration (MBC) came to 2.5 µg/mL (≈ 7.03 µM). Moreover, the selectivity ratio in data set [4] is above 320.

In the case of `CCCCCCCCCOc1ccc(F)c(C(N)=O)c1F`, the minimal inhibitory concentration (MIC) in the data set on Staphylococcus aureus [1] is 0.1 µg/mL (≈ 0.334 µM); in the data set with Escherichia coli, above 100 µg/mL. The CC50 at 24 h is 100 µg/mL (≈ 334 µM) in [3] and 90 µg/mL (≈ 301 µM) in data set [5]. Moreover, the TD90 in the data set on MRC5 and in the data set with Vero was above 200 µg/mL each time. In the data set on Staphylococcus aureus [2], the MBC turned out to be 0.25 µg/mL (≈ 0.835 µM). Besides, in data set [4], the selectivity ratio was above 800.

In the case of `NC(=O)c1c(F)ccc(OCC2COc3cc(Cl)ccc3O2)c1F` (racemic), the MIC in the data set on Staphylococcus aureus [1] is 1 µg/mL (≈ 2.81 µM); in the data set on Escherichia coli, above 100 µg/mL. Moreover, the CC50 at 24 h stood at 650 µg/mL (≈ 1830 µM) in data set [3] and 550 µg/mL (≈ 1550 µM) in [5]. The TD90 with MRC5 and in the data set with Vero was 800 µg/mL throughout. Also, the MBC with Staphylococcus aureus [2] stood at 2.5 µg/mL (≈ 7.03 µM). The selectivity ratio in data set [4] came out at 320.

In the case of `CCCCCCCCCOc1ccc(F)c(C(=O)NCCN)c1F`, the MIC in the data set on Staphylococcus aureus [1] is 10 µg/mL (≈ 29.2 µM); with Escherichia coli, 20 µg/mL (≈ 58.4 µM). Further, the CC50 at 24 h in [3] was 35 µg/mL (≈ 102 µM); in data set [5], 60 µg/mL (≈ 175 µM). Besides, the TD90 in the data set on MRC5 worked out at 80 µg/mL; with Vero, 120 µg/mL.

Turning to `CCCCCCCCCOc1ccc(F)c(C2=NCCO2)c1F`, the MIC with Staphylococcus aureus [1] and with Escherichia coli was above 100 µg/mL throughout.
